ChEMBL document CHEMBL4049414, “Can We Make Small Molecules Lean? Optimization of a Highly Lipophilic TarO Inhibitor” (J Med Chem, 2017)
pIC50: −log10 of the molar value. ≈ marks a conversion by molar mass, not a printed value. Calls of active or inactive are those of the source. The rule behind the calls is not given here.

Assays:
[1] = test system: Staphylococcus aureus subsp. aureus COL; assay: Inhibition of methicillin-resistant Staphylococcus aureus COL TarO assessed as compound concentration required for potentiation of imipenem-mediated bacterial growth inhibition by 95% after 20 hrs
In short: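 MRSA COL grown with compound in the presence of imipenem at 4 μg/mL. Growth read by OD600. The value is the minimum concentration that inhibits 95% of growth (sMITC95).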

Staphylococcus aureus [2] = assay: Growth inhibition of methicillin-resistant Staphylococcus aureus COL after 20 hrs
In short: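 MRSA COL grown with compound alone, with no antibiotic added. Growth read by OD600. The value is the minimum concentration that inhibits 95% of growth (iMITC95).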

[3] = Inhibition of TarO in methicillin-resistant Staphylococcus aureus membranes assessed as reduction in C55-P-P-GlcNAc production using C55-P as substrate in presence of UDP-GlcNAc by LC-MS analysis
Staphylococcus aureus [4] = assay: (§1) Potentiation of imipenem-induced antibacterial activity against methicillin-resistant Staphylococcus aureus COL MB 5393 infected in neutropenic balb/c mouse assessed as reduction in bacterial burden in kidney at 10 mg/kg, sc administered three times per day at 2, 5 and 8 hrs post challenge cotreated with imipenem measured 24 hrs post challenge; assay type: functional, organism-based
Staphylococcus aureus [5] = assay: Antibacterial activity against methicillin-resistant Staphylococcus aureus COL MB 5393 infected in balb/c mouse assessed as reduction in bacterial burden in kidney at 5 mg/kg, sc administered 2 to 8 hrs post challenge measured 24 hrs post challenge; assay type: functional, organism-based
[6] = Inhibition of methicillin-resistant Staphylococcus aureus COL TarO assessed as suppression of bacteriophage K-mediated cell lysis; design: species or system Staphylococcus aureus subsp. aureus COL
[7] = Inhibition of methicillin-resistant Staphylococcus aureus COL TarO assessed as late stage targocil suppression after 20 hrs; design: species or system Staphylococcus aureus subsp. aureus COL
[8] = biological target: Histamine H2 receptor (Homo sapiens) (UniProt P25021); assay: Inhibition of H2 receptor (unknown origin) at 10 uM relative to control
Sequence of Histamine H2 receptor (Homo sapiens) (P25021 whole entry): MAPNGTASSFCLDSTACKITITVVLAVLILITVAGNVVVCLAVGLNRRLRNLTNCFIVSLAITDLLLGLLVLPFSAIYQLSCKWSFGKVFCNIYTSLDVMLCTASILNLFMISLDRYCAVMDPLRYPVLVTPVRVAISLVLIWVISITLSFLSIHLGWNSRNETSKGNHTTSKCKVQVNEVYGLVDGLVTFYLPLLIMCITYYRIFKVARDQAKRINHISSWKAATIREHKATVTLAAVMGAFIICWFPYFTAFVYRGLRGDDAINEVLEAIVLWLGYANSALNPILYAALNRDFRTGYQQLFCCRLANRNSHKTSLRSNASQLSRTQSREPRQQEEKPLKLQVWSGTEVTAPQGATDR

[9] = biological target: Cannabinoid receptor 1 (Homo sapiens) (UniProt P21554); assay: Inhibition of CB1 receptor (unknown origin) at 10 uM relative to control
Sequence of Cannabinoid receptor 1 (Homo sapiens) (P21554 whole entry): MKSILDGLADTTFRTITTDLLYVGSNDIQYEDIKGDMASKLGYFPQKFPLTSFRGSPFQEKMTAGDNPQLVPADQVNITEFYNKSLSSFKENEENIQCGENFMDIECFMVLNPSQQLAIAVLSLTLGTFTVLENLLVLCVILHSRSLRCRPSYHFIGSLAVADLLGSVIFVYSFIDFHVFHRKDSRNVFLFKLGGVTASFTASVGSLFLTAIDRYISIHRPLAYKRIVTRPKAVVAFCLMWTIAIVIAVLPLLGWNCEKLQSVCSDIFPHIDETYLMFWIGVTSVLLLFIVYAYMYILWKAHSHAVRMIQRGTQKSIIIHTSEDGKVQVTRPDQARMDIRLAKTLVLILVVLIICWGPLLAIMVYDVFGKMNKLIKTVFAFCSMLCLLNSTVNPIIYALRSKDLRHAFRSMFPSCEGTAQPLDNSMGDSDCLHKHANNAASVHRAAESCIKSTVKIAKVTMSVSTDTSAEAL

Homo sapiens [10] = organism: Homo sapiens; assay: Inhibition of PAF (unknown origin) at 10 uM relative to control
Homo sapiens [11] = organism: Homo sapiens; assay: Inhibition of TBOB binding to GABA-A receptor (unknown origin) at 10 uM relative to control
Homo sapiens [12] = organism: Homo sapiens; assay: Inhibition of adenosine transporter (unknown origin) at 10 uM relative to control
[13] = AUC (0 to 24 hrs) in mouse at 100 mg/kg, po; assay type: ADME, organism-based; design: time < 24 hr, dose 100 mg/kg, route oral; settings: in vivo
[14] = biological target: Mitogen-activated protein kinase 3 (Homo sapiens) (UniProt P27361); assay: Inhibition of ERK1 (unknown origin) at 10 uM relative to control
Sequence of Mitogen-activated protein kinase 3 (Homo sapiens) (P27361 whole entry): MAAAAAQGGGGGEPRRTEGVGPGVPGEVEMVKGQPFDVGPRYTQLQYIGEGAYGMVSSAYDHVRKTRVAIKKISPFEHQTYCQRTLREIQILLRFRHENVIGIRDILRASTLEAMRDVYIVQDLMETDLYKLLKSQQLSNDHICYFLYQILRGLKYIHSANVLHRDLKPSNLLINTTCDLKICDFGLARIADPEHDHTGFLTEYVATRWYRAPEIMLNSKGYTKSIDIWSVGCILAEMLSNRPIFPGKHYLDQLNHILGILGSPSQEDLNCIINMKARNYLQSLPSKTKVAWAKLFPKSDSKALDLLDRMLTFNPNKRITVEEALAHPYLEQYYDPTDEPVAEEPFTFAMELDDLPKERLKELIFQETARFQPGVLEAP

[15] = Solubility of the compound in PBS buffer; assay type: physicochemical
Staphylococcus aureus [16] = assay: as §1, with “assessed as log reduction in” for “assessed as reduction in”, “kidney at 50 mg/kg, sc” for “kidney at 10 mg/kg, sc”; assay type: functional
[17] = AUC (0 to infinity) in mouse at 2 mg/kg, iv; assay type: ADME, organism-based; design: dose 2 mg/kg, time infinity, route intravenous; settings: in vivo
[18] = Clearance in rat at 1 mg/kg, iv; assay type: ADME, organism-based; settings: in vivo
[19] = Cmax in mouse spleen at 50 mg/kg, sc; assay type: ADME, organism-based; design: dose 50 mg/kg, route subcutaneous
[20] = Cmax in mouse blood at 50 mg/kg, sc; assay type: ADME, organism-based; design: dose 50 mg/kg, route subcutaneous
[21] = AUC (0 to x) in mouse kidney at 50 mg/kg, sc; assay type: ADME, organism-based
[22] = Ratio of AUC (0 to x) in mouse spleen to AUC (0 to x) in mouse blood at 50 mg/kg, sc; assay type: ADME, organism-based; settings: read-out: Ratio AUC
[23] = Tmax in mouse kidney at 50 mg/kg, sc; assay type: ADME, organism-based
[24] = Terminal half life in mouse at 2 mg/kg, iv; assay type: ADME, organism-based; settings: in vivo, read-out: beta t1/2 (converted)
[25] = AUC (0 to x) in mouse lung at 50 mg/kg, sc; assay type: ADME, organism-based
[26] = Tmax in mouse lung at 50 mg/kg, sc; assay type: ADME, organism-based
[27] = Ratio of Cmax in mouse spleen to Cmax in mouse blood at 50 mg/kg, sc; assay type: ADME, organism-based
Staphylococcus aureus [28] = assay: as §1, with “assessed as log reduction in” for “assessed as reduction in”, “kidney at 25 mg/kg, sc” for “kidney at 10 mg/kg, sc”; assay type: functional
[29] = Tmax in mouse liver at 50 mg/kg, sc; assay type: ADME, organism-based
Mus musculus = assay: Toxicity in mouse at 50 mg/kg, sc; assay type: organism-based; settings: in vivo
[30] = Volume of distribution at steady state in mouse at 2 mg/kg, iv; assay type: ADME, organism-based; settings: in vivo, read-out: Vdss
[31] = Tmax in mouse blood at 50 mg/kg, sc; assay type: ADME, organism-based
[32] = Cmax in mouse lung at 50 mg/kg, sc; assay type: ADME, organism-based; design: dose 50 mg/kg, route subcutaneous
[33] = Cmax in mouse kidney at 50 mg/kg, sc; assay type: ADME, organism-based; design: dose 50 mg/kg, route subcutaneous
Staphylococcus aureus [34] = assay: Antibacterial activity against methicillin-resistant Staphylococcus aureus COL MB 5393 infected in neutropenic balb/c mouse assessed as reduction in bacterial burden in kidney at 12.5 to 50 mg/kg, sc administered three times per day at 2, 5 and 8 hrs post challenge measured 24 hrs post challenge; assay type: functional, organism-based
[35] = Terminal half life in rat at 1 mg/kg, iv; assay type: ADME, organism-based; settings: in vivo, read-out: beta t1/2 (converted)
[36] = Tmax in mouse spleen at 50 mg/kg, sc; assay type: ADME, organism-based
[37] = Cmax in mouse liver at 50 mg/kg, sc; assay type: ADME, organism-based; design: dose 50 mg/kg, route subcutaneous
[38] = AUC (0 to x) in mouse liver at 50 mg/kg, sc; assay type: ADME, organism-based
[39] = Clearance in mouse at 2 mg/kg, iv; assay type: ADME, organism-based; settings: in vivo
[40] = AUC (0 to x) in mouse spleen at 50 mg/kg, sc; assay type: ADME, organism-based
Staphylococcus aureus [41] = assay: as §1, with “12.5” for “10”; assay type: functional, organism-based
[42] = AUC (0 to x) in mouse blood at 50 mg/kg, sc; assay type: ADME, organism-based
Staphylococcus aureus [43] = assay: as §1, with “infected in sc dosed neutropenic balb/c” for “infected in neutropenic balb/c”, “in kidney administered three” for “in kidney at 10 mg/kg, sc administered three”; assay type: functional, organism-based
[44] = Volume of distribution at steady state in rat at 1 mg/kg, iv; assay type: ADME, organism-based; settings: in vivo, read-out: Vdss
[45] = AUC (0 to infinity) in rat at 1 mg/kg, iv; assay type: ADME, organism-based; design: dose 1 mg/kg, time infinity, route intravenous; settings: in vivo

## O=C(NCc1cncc2ccccc12)N1C(=O)O[C@H](c2cccc(C(F)(F)F)c2)[C@@H]1CO
[1]
  MITC95: 650 nM
Staphylococcus aureus [2]
  MITC95: > 200 µM
[3]
  pIC50: 6.52

## CC(=O)NC[C@H]1CN(c2ccc(N3CCOCC3)c(F)c2)C(=O)O1
Staphylococcus aureus [4]
  Activity: Active

## C[C@@H](O)[C@H]1C(=O)N2C(C(=O)O)=C(SCCNC=N)C[C@H]12
Staphylococcus aureus [5]
  Activity: inactive

## O=C(NCc1cncc2ccccc12)N1C(=O)O[C@H](c2cc(F)cc(C(F)(F)F)c2)[C@@H]1CO
[1]
  MITC95: 320 nM
Staphylococcus aureus [2]
  MITC95: > 200 µM
[3]
  pIC50: 6.68

## O=C(NCc1cncc2ccccc12)N1C(=O)O[C@H](c2cc(C(F)(F)F)cc(C(F)(F)F)c2)[C@@H]1CO
[6]
  pIC50: 5.90
[1]
  MITC95: 220 nM
Staphylococcus aureus [2]
  MITC95: > 200 µM
[7]
  pIC50: 6.30
[3]
  pIC50: 6.76 to 6.77

## C[C@H]1[C@@H](c2cc(C(F)(F)F)cc(C(F)(F)F)c2)OC(=O)N1C(=O)CCc1cncc2ccccc12
[8]
  inhibition: > 50%
[1]
  MITC95: 23 nM
Staphylococcus aureus [2]
  MITC95: > 200 µM
[9]
  inhibition: > 50%
Homo sapiens [10]
  inhibition: > 50%
Homo sapiens [11]
  inhibition: > 50%
Homo sapiens [12]
  inhibition: > 50%
[13]
  AUC(0-t) at 24 h: 1.7 µM·h
[14]
  inhibition: > 50%
[3]
  pIC50: 7.62

## COc1cc(C(F)(F)F)cc([C@H]2OC(=O)N(C(=O)NCc3cncc4cccnc34)[C@H]2C)n1
[15]
  solubility: 32 µM (≈ 14.8 µg/mL)
[6]
  pIC50: 6.22
[1]
  MITC95: 375 nM
Staphylococcus aureus [2]
  MITC95: > 200 µM
[7]
  pIC50: 6.70
[3]
  pIC50: 6.59

## C[C@H]1[C@@H](c2cc(C(F)(F)F)cc(C(F)(F)F)c2)OC(=O)N1CC(=O)Nc1cncc2ccccc12
[1]
  MITC95: > 200000 nM
[3]
  pIC50: < 3.70

## C[C@H]1[C@@H](c2cccc(C(F)(F)F)c2)OC(=O)N1C(=O)NCc1cncc2ccccc12
Staphylococcus aureus [16]
  log(activity): 2.5
[17]
  AUC(0-inf): 1.26 µM·h
[18]
  clearance: 92.7 to 93 mL/min/kg
[19]
  Cmax: 29 µM
[20]
  Cmax: 4.9 µM
[21]
  AUC: 336 µM·h
[22]
  Kp: 6 to 8
[23]
  Tmax: 1 h
[24]
  half-life: 6.4 h
[25]
  AUC: 123 µM·h
[26]
  Tmax: 0.7 h
[27]
  Kp: 6 to 8
Staphylococcus aureus [28]
  log(activity): 2
[29]
  Tmax: 1 h
Mus musculus
  Activity: Non-Toxic
[30]
  Vd: 13.1 to 13.5 L/kg
[31]
  Tmax: 0.5 h
[1]
  MITC95: 250 nM
Staphylococcus aureus [2]
  MITC95: > 200 µM
[32]
  Cmax: 43.7 µM
[33]
  Cmax: 95 µM
Staphylococcus aureus [34]
  Activity: inactive
[35]
  half-life: 1.7 h
[36]
  Tmax: 1 h
[37]
  Cmax: 101 µM
[38]
  AUC: 322 µM·h
[39]
  clearance: 61 to 61.4 mL/min/kg
[40]
  AUC: 75 µM·h
Staphylococcus aureus [41]
  Activity: inactive
[42]
  AUC: 9.9 µM·h
Staphylococcus aureus [43]
  Activity: Dose-dependent effect
[3]
  pIC50: 6.79
[44]
  Vd: 6.6 L/kg
[45]
  AUC(0-inf): 0.42 µM·h

## C[C@H]1[C@@H](c2cc(C(F)(F)F)cc(C(F)(F)F)c2)OC(=O)N1CCCc1cccc2ccccc12
[3]
  pIC50: 7.42

## C[C@H]1[C@@H](c2ccccn2)OC(=O)N1C(=O)NCCc1cccc2ccccc12
[1]
  MITC95: > 200000 nM
[3]
  pIC50: 4.80

## C[C@H]1[C@@H](c2cc(C(F)(F)F)cc(C(F)(F)F)c2)OC(=O)N1C(=O)Cc1cncc2ccccc12
Staphylococcus aureus [2]
  MITC95: > 200 µM
[3]
  pIC50: 5.60

## C[C@H]1[C@@H](c2cc(C(F)(F)F)cc(C(F)(F)F)c2)OC(=O)N1CCC(=O)N1CCOc2ccccc21
[1]
  MITC95: > 200000 nM
[3]
  pIC50: < 3.70
